# Target: Sodium-dependent dopamine transporter (Rattus norvegicus, UniProt P23977)
# Test: Agonist activity at rat DAT expressed in CHO cells
# Assay type: functional, cell-based
# In short: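 CHO cell lines constructed to stably express DAT were used to measure DAT agonistic activity, reported as EC50.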
# Sequence of Sodium-dependent dopamine transporter (P23977 whole entry): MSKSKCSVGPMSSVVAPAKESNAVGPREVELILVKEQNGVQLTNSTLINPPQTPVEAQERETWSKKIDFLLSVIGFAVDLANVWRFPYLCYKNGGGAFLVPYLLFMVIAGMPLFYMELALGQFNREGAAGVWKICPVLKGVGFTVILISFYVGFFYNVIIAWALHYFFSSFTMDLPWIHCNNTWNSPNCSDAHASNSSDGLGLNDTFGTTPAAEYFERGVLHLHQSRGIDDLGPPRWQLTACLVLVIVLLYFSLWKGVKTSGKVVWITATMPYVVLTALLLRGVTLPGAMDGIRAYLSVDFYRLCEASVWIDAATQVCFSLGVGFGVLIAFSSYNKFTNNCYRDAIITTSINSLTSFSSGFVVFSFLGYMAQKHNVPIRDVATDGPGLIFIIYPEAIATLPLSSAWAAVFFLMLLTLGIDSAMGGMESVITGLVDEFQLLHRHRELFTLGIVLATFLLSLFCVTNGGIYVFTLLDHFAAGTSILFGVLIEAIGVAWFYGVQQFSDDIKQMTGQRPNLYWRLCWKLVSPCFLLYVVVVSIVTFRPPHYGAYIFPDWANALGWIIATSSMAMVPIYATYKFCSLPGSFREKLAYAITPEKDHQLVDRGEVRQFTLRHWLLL
compound,measurement,value
CC(=O)Oc1cc(O)cc2oc(-c3ccc(O)c(O)c3)cc(=O)c12,EC50,5.37 µM
CCC(=O)Oc1cc(O)cc2oc(-c3ccc(O)c(O)c3)cc(=O)c12,EC50,31 µM
CCCC(=O)Oc1cc(O)cc2oc(-c3ccc(O)c(O)c3)cc(=O)c12,EC50,1.82 µM
CC(C)C(=O)Oc1cc(O)cc2oc(-c3ccc(O)c(O)c3)cc(=O)c12,EC50,0.046 µM
CCCCC(=O)Oc1cc(O)cc2oc(-c3ccc(O)c(O)c3)cc(=O)c12,EC50,0.869 µM
CC(C)CCC(=O)Oc1cc(O)cc2oc(-c3ccc(O)c(O)c3)cc(=O)c12,EC50,2.71 µM
CCCCCCCC(=O)Oc1cc(O)cc2oc(-c3ccc(O)c(O)c3)cc(=O)c12,EC50,8.56 µM
O=C(Oc1cc(O)cc2oc(-c3ccc(O)c(O)c3)cc(=O)c12)c1ccccc1,EC50,11.2 µM
Cc1ccc(C(=O)Oc2cc(O)cc3oc(-c4ccc(O)c(O)c4)cc(=O)c23)cc1,EC50,6.92 µM
COc1cc(O)cc2oc(-c3ccc(O)c(O)c3)cc(=O)c12,EC50,4.35 µM
CCOc1cc(O)cc2oc(-c3ccc(O)c(O)c3)cc(=O)c12,EC50,2.21 µM
CCCOc1cc(O)cc2oc(-c3ccc(O)c(O)c3)cc(=O)c12,EC50,3.07 µM
CC(C)Oc1cc(O)cc2oc(-c3ccc(O)c(O)c3)cc(=O)c12,EC50,5.43 µM
CCCCOc1cc(O)cc2oc(-c3ccc(O)c(O)c3)cc(=O)c12,EC50,2.4 µM
CC(C)COc1cc(O)cc2oc(-c3ccc(O)c(O)c3)cc(=O)c12,EC50,4.8 µM
CC(C)CCOc1cc(O)cc2oc(-c3ccc(O)c(O)c3)cc(=O)c12,EC50,3.43 µM
CCCCCCOc1cc(O)cc2oc(-c3ccc(O)c(O)c3)cc(=O)c12,EC50,4.58 µM
CCCCCCCCOc1cc(O)cc2oc(-c3ccc(O)c(O)c3)cc(=O)c12,EC50,16.5 µM
CCCCCCCCCCOc1cc(O)cc2oc(-c3ccc(O)c(O)c3)cc(=O)c12,EC50,33 µM
O=c1cc(-c2ccc(O)c(O)c2)oc2cc(O)cc(OCCCCc3ccccc3)c12,EC50,2.59 µM
CCC(=O)Oc1cc(O)c2c(=O)cc(-c3ccc(O)c(O)c3)oc2c1,EC50,1.7 µM
CCCC(=O)Oc1cc(O)c2c(=O)cc(-c3ccc(O)c(O)c3)oc2c1,EC50,1.69 µM
CC(C)C(=O)Oc1cc(O)c2c(=O)cc(-c3ccc(O)c(O)c3)oc2c1,EC50,1.38 µM
COc1cc(OC)c2c(=O)cc(-c3ccc(O)c(O)c3)oc2c1,EC50,3.42 µM
CCOc1cc(-c2cc(=O)c3c(O)cc(O)cc3o2)ccc1O,EC50,12.9 µM
O=c1cc(-c2ccc(O)c(O)c2)oc2cc(O)cc(O)c12 [LUTEOLIN],EC50,1.45 µM

# Source: ChEMBL document CHEMBL1275388, “Discovery and synthesis of novel luteolin derivatives as DAT agonists” (Bioorg Med Chem, 2010)
